Data: ChEMBL document CHEMBL1124186, “Synthesis and evaluation of tylosin-related macrolides modified at the aldehyde function: a new series of orally effective antibiotics” (1988)
Converted amounts (≈) assume the structure as drawn.

What was measured:
Streptococcus pyogenes [1] = assay: (§1) In vitro antimicrobial activity against Streptococcus pyogenes C203; assay type: functional
Streptococcus pyogenes [2] = assay: In vivo effective dose against experimental infections in rodent caused by Streptococcus pyogenes C203 when administered orally; assay type: functional; conditions: po
Streptococcus pyogenes [3] = assay: […] effective dose against Streptococcus pyogenes C203 when administered sc; assay type: functional
How it was run: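 Infected mice (S. pyogenes C203) were treated subcutaneously 1 and 5 h postinfection with 0.25 mL of antibiotic in 10% aqueous ethanol, with tartaric acid added when needed to dissolve it. A range of concentrations was given. The value is the ED50 expressed as mg/kg × 2.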

Streptococcus pneumoniae = assay: In vitro antimicrobial activity against Streptococcus pneumoniae; assay type: functional
Enterococcus faecium = assay: In vitro antimicrobial activity against Streptococcus faecium X66; assay type: functional, streptococcus fae-cium
Streptococcus pyogenes [4] = assay: as §1; assay type: functional; remark: listed apart in the source
Haemophilus influenzae = assay: In vitro antimicrobial activity against Haemophilus influenzae.; assay type: functional
Staphylococcus aureus = assay: In vitro antimicrobial activity against Staphylococcus aureus X1; assay type: functional
[5] = test system: Staphylococcus epidermidis; assay: In vitro antimicrobial activity against Staphylococcus epidermidis EPI1; assay type: functional
Streptococcus pyogenes [6] = assay: In vivo effective dose against experimental infections in rodent caused by Streptococcus pyogenes C203 when administered sc; assay type: functional
Streptococcus pyogenes [7] = assay: […] effective dose against Streptococcus pyogenes C203 when administered orally; assay type: functional; conditions: po

CC[C@H]1OC(=O)C[C@@H](O)[C@H](C)[C@@H](O[C@@H]2O[C@H](C)[C@@H](O[C@H]3C[C@@](C)(O)[C@@H](O)[C@H](C)O3)[C@H](N(C)C)[C@H]2O)[C@@H](CC=O)C[C@@H](C)C(=O)/C=C/C(C)=C/[C@@H]1CO[C@@H]1O[C@H](C)[C@@H](O)[C@@H](O)[C@H]1OC [MACROCIN]
MIC (Streptococcus pyogenes [1]): 0.25 µg/mL (≈ 0.277 µM) | ED50 (Streptococcus pyogenes [2]): 71 mg/kg | ED50 (Streptococcus pyogenes [3]): < 1.2 mg/kg | MIC (Streptococcus pneumoniae): 1 µg/mL (≈ 1.11 µM) | MIC (Enterococcus faecium): 2 µg/mL (≈ 2.22 µM) | MIC (Streptococcus pyogenes [4]): 0.25 µg/mL (≈ 0.277 µM) | MIC (Haemophilus influenzae): 16 µg/mL (≈ 17.7 µM) | MIC (Staphylococcus aureus): 0.5 µg/mL (≈ 0.554 µM) | MIC [5]: 1 µg/mL (≈ 1.11 µM) | ED50 (Streptococcus pyogenes [6]): 1.9 mg/kg | ED50 (Streptococcus pyogenes [7]): > 80 mg/kg
